Test results: article PMC5093073 (Cancer prevention research (Philadelphia, Pa.), 2016)
Entries after “also recorded” stand apart in the source; their conditions may differ. Read-outs that look alike come from different tables or passages of the source.

Columns and labels:
platelet TxB2 production = experiment: Serum thromboxane B2 levels in healthy volunteers; assay type: in vivo, human; conditions: aspirin 81 mg daily 2 weeks
[1] = tested on: COX-derived PGE2 in HCA-7 colon cancer cells; experiment: PGE2 biosynthesis from [2H8]AA in HCA-7 cells; assay type: cell-based; conditions: Homo sapiens
Summary of the method: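 HCA-7 cells were grown in DMEM with 10% FBS at 37°C, 5% CO₂, without IL-1β activation. In albumin-free medium, cells were preincubated for 30 min at 37°C with test compound. Then 2.0 µM [²H₈]AA was added and incubation continued for 15 min. The harvested medium was analysed by GC/NICI/MS for [²H₈]-PGE₂.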

[2] = tested on: adenocarcinoma metastasis; conditions: cited from earlier work
[3] = tested on: platelet-A549 cell aggregates; assay type: cell-based, human; conditions: platelets from blood treated with 100 µM aspirin 40 min, washed, ADP-activated
[4] = tested on: COX-derived PGE2 in HT-29 colon cancer cells; experiment: PGE2 biosynthesis from [2H8]AA in HT-29 cells; assay type: cell-based; conditions: Homo sapiens, HT-29, read-out: IC50 for inhibition of PGE2 biosynthesis
[5] = tested on: systemic PGE2 biosynthesis; experiment: Urinary PGE-M; assay type: in vivo, human; conditions: for reduction in extra-platelet PGE2 production: corrected for platelet-derived PGE2, aspirin 81 mg daily 2 weeks; for reduction of urinary PGE-M levels: aspirin 81 mg daily 2 weeks
[6] = tested on: COX-derived PGE2 in H2122 lung adenocarcinoma cells; experiment: PGE2 biosynthesis from [2H8]AA in H2122 cells; assay type: cell-based, human
Summary of the method: (§1)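 Cells grown in DMEM with 10% FBS at 37°C, 5% CO₂, then given 1 ng/ml IL-1β for 24 h at 90% confluence to induce COX-2. In albumin-free medium, cells were preincubated for 30 min at 37°C with graded concentrations of test compound. Then 2.0 µM [²H₈]AA was added for 15 min, and the medium was harvested for GC/NICI/MS measurement of [²H₈]-PGE₂.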

[7] = tested on: COX-derived PGE2 in A549 lung adenocarcinoma cells; experiment: PGE2 biosynthesis from [2H8]AA in A549 cells; assay type: cell-based, human; conditions: for inhibition of PGE2 synthesis: IL-1β-activated A549, 100 nM inhibitor
Summary of the method: as §1

COX-2 = target: T1, COX-2 (Homo sapiens, UniProt P35354); assay type: cell-based; conditions: IL-1β-activated A549, pretreated with 100 µM aspirin
T1 sequence (P35354 18-604): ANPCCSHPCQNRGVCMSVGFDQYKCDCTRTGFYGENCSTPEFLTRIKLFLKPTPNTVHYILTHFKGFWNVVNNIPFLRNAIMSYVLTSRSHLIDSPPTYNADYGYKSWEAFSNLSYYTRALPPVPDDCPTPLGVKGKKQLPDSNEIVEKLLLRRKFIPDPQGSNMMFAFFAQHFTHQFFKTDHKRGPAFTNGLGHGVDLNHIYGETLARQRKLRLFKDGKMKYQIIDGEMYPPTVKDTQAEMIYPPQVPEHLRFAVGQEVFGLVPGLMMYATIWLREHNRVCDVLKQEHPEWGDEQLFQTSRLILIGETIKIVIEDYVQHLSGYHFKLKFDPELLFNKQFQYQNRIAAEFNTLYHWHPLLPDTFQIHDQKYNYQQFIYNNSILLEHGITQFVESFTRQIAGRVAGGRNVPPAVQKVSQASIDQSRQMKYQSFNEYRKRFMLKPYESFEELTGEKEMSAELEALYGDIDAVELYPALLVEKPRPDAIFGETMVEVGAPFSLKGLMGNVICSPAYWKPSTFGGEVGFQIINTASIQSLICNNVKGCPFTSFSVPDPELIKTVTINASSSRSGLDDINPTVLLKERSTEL

[8] = tested on: COX-derived PGE2 in HCC827 lung adenocarcinoma cells; experiment: PGE2 biosynthesis from [2H8]AA in HCC827 cells; assay type: cell-based; conditions: Homo sapiens, HCC827, read-out: IC50 for inhibition of PGE2 biosynthesis
[9] = tested on: COX-1 in human washed platelets; experiment: Prostanoid; assay type: cell-based; conditions: 100 nM inhibitor; for effect on TxB2 synthesis by washed platelets: platelets without A549 cells
[10] = tested on: systemic PGE2 biosynthesis; conditions: ibuprofen 800 mg 4 times daily; cited from earlier work

SMILES: CC(=O)Oc1ccccc1C(=O)O [aspirin, acetyl salicylic acid]
- reduction of serum thromboxane B2 levels (platelet TxB2 production): 96.6%
- IC50 ([1]; HCA-7, read-out: IC50 for inhibition of PGE2 biosynthesis): 3.9 ± 0.7 µM
- hazard ratio for later metastasis ([2]; adenocarcinomas other than those of the colon): 0.47
- hazard ratio for later metastasis ([2]; colon cancers, no metastasis at diagnosis, 95% CI 0.03–0.56, p=0.007): 0.13
- reduction of development of metastases ([2]; patients who develop cancer while receiving aspirin): 69%
- COX-2 protein expression in A549 cells [3]: still upregulated
- PGE2 production by platelet-A549 aggregates [3]: significantly inhibited; also recorded: effectively blocked
- IC50 [4]: 8.9 ± 1.2 µM
- reduction in extra-platelet PGE2 production ([5]; females): 55.4%
- reduction of urinary PGE-M levels ([5]; healthy females): 56%
- reduction of urinary PGE-M levels ([5]; healthy males): 39%
- reduction in extra-platelet PGE2 production ([5]; males): 38.6%
- IC50 ([6]; Homo sapiens, NCI-H2122, read-out: IC50 for inhibition of PGE2 biosynthesis): 15 ± 1.3 µM
- IC50 ([7]; Homo sapiens, A549, read-out: IC50 for inhibition of PGE2 biosynthesis): 7.2 ± 1.1 µM
- blockade of COX-2 labeling by fluorocoxib A (COX-2): effectively blocked COX-2 labeling; also recorded: inhibited COX-2 associated fluorocoxib A fluorescence
- IC50 [8]: 22.5 ± 3.2 µM

SMILES: CS(=O)(=O)Nc1ccc([N+](=O)[O-])cc1OC1CCCCC1 [NS-398]
- inhibition of PGE2 synthesis [7]: fully blocks
- effect on PGE2 production in washed platelets [9]: does not block
- effect on TxB2 synthesis by washed platelets [9]: did not inhibit; also recorded: does not block

SMILES: CC(C)Cc1ccc(C(C)C(=O)O)cc1 (stereo not drawn) [ibuprofen]
- reduction of PGE2 production in humans [10]: 63%

SMILES: Cc1onc(-c2ccccc2)c1-c1ccc(S(N)(=O)=O)cc1 [valdecoxib]
- inhibition at 0.1 µM ([1]; HCA-7, read-out: inhibition of PGE2 synthesis): 60%
- inhibition of PGE2 synthesis ([6]; H2122, 100 nM inhibitor): fully inhibited
- inhibition of PGE2 synthesis [7]: fully inhibited
- effect on TxB2 synthesis by washed platelets [9]: no effect
